Test results taken from publication PMC8978969 (RSC Advances, 2022).
Values after ≈ are worked out from the molar mass of the structure shown. Values joined by “and” are separate entries in the source; they are usually repeats but may differ in a detail not shown here. Equal entries are not always repeated. Blank lines part the entries; values can stand above or below the compound they belong to.

What was measured:
Equilibrium solubility = format: physicochemical; conditions: for solubility at 24 h: thermodynamic from solid
[1] = Partition coefficients by shake-flask method; format: physicochemical
Summary of the method: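 Shake-flask method per OECD guidelines. n-Octanol and ultrapure water were mutually saturated by 24 h in a thermostat shaker, then 72 h standing. After partitioning, phases were centrifuged to separate completely, and drug in each phase was measured by HPLC to give logP. For logD7.4, 0.01 M PBS pH 7.4 replaced water, with otherwise identical steps.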

Solution stability assay = format: physicochemical; conditions: 37 °C
[2] = 24 h kinetic saturation solubilities; format: physicochemical
[3] = Gastrointestinal tract parallel artificial membrane permeability assay; format: in vitro ADME; conditions: PAMPA
Summary of the method: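 Donor solutions were made in Tris buffer pH 6.5 at several drug concentrations starting from 150 μg ml−1. The acceptor-well hydrophobic filter (0.45 μm) was coated with 2% soybean L-α-phosphatidylcholine in n-dodecane, and the acceptor held Tris buffer pH 7.4. The sandwich was incubated 16 h at room temperature. Receiver solution was quantified by HPLC, n = 6. Papp (cm s−1) was calculated from a published equation.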

Cytotoxicity test = format: cell-based; conditions: human, Caco-2 cells
Summary of the method: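 Caco-2 cells were grown in DMEM with 10% FBS and 1% penicillin/streptomycin at 37 °C in 5% CO2. Cells were seeded at 4 × 10^3 per well and left 16 h. Test compounds were dissolved in DMSO and serially diluted in DMEM, then applied for 24 h. CCK-8 was added for 3 h and absorbance read at 450 nm. IC50 was derived from a concentration–survival plot, mean ± SD of triplicates.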

- solubility at 24 h (Equilibrium solubility; FaSSIF, 37 °C, pH 6.5, fassif): 196 ± 3.32 µg/mL (≈ 606 µM)
- solubility at 24 h (Equilibrium solubility; FeSSIF, 37 °C, pH 5, fessif): 30.1 ± 1.07 µg/mL (≈ 93.2 µM)
- solubility at 24 h (Equilibrium solubility; Milli-Q water, 37 °C, water): 43.5 ± 1.67 µg/mL (≈ 135 µM)
- solubility at 24 h (Equilibrium solubility; PBS 7.4, 37 °C, pH 7.4, aqueous buffer): 1590 ± 103 µg/mL (≈ 4910 µM)
- solubility at 24 h (Equilibrium solubility; SIF, 37 °C, pH 6.8, fassgf or other biorelevant): 584 ± 23 µg/mL (≈ 1810 µM)
- solubility thermodynamic at 24 h (Equilibrium solubility; Tris buffer pH 6.5, pH 6.5): 178 µg/mL (≈ 550 µM)
- solubility at 24 h (Equilibrium solubility; blank FaSSIF, 37 °C, pH 6.5, aqueous buffer): 190.6 ± 0.63 µg/mL (≈ 589 µM)
- solubility at 24 h (Equilibrium solubility; blank FeSSIF, 37 °C, pH 5, aqueous buffer): 28.7 ± 0.99 µg/mL (≈ 88.7 µM)
- logD ([1]; n-octanol/PBS 7.4, pH 7.4): 0.45 ± 0.01
- logP ([1]; n-octanol/water): 1.71 ± 0.03
- Solution stability in SIF (Solution stability assay; SIF, whole experiment period (24 h)): relatively stable
- Initial content remained at 24 h (Solution stability assay; pH 7.4 buffer (PBS 7.4), 20 μg ml^−1 GLI, 24 h): zero
- solubility kinetic at 12 h ([2]; Milli-Q water): 40.3 µg/mL (≈ 125 µM)
- Time within which peak concentration was achieved ([2]; PBS 7.4, SIF and FaSSIF): ≤ 6 h
- Time of peak concentration ([2]; water): 4 h
- Papp at 16 h, 150 μg ml^−1 [3]: 2.46 ×10⁻⁶ cm/s
Compound: Cc1ccc(S(=O)(=O)NC(=O)NN2CC3CCCC3C2)cc1 (stereo not drawn) [GLI, Gliclazide]
- IC50 at 24 h (Cytotoxicity test): 20.8 ± 1.11 mM

- Solubility, FaSSIF (Equilibrium solubility; FaSSIF (pH 6.5), 37 °C, as GLI, n = 3, mean ± SD): 34.53 ± 2.79 µg/mL
- Solubility, PBS 7.4 (Equilibrium solubility; PBS pH 7.4, 37 °C, as GLI, n = 3, mean ± SD): 301.87 ± 6.82 µg/mL
- Solubility, SIF (Equilibrium solubility; SIF (pH 6.8), 37 °C, as GLI, n = 3, mean ± SD): 102.43 ± 11.54 µg/mL
- Solubility, Blank FaSSIF (Equilibrium solubility; blank FaSSIF, 37 °C, as GLI, n = 3, mean ± SD): 32.14 ± 1.56 µg/mL
- Solubility, Water (Equilibrium solubility; water, 37 °C, 24 h, as GLI, n = 3, mean ± SD): 1.5 µg/mL and 1.51 ± 0.13 µg/mL
- log D7.4 ([1]; n-octanol/PBS 7.4, 37 °C): 0.69 ± 0.02
- log P ([1]; n-octanol/water, 37 °C): 2.72 ± 0.24
Compound: Gliclazide tributyl(tetradecyl)phosphonium ionic liquid [[P6,6,6,14][GLI]]
